Compounds with a hit are over-represented: about 3.1% of the library has one in this group of screens.
Beta cell apopt – beta cell apoptosis inhibition; 300,000 compounds, 0.8% hits; protection from apoptosis, % (no concentration beside the values); INS-1E cytokine-induced death, ATP luminescence, 48 h; percent of positive-control rescue, neutral wells zero;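 active means Every replicate reaches about 75%, or at least half do and their mean reaches it too, limit read from the data; inconclusive means At least half of replicates reach the limit but their mean does not; inactive means Under half of replicates reach the limit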;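 further: 0% = cytokine-treated negative control wells and 100% = positive control rescue; higher means more ATP so stronger rescue from cytokine killing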
Bfl-1 A1 inh – inhibitors of the anti-apoptotic protein A1, read as caspase activation. 330,000 compounds, 0.066% hits. caspase activation, % (no concentration beside the values). AID 2462. MEF A1-2A-BIM cells, Caspase-Glo 3/7 luminescence, 3 h; percent of clofoctol response, vehicle zero;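 active means over half of replicate activation scores above 10%, or exactly half above 10 with the replicate mean above 10; inconclusive means replicate mean below 10 yet half the replicates above 10; inactive means over half of replicates below 10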
Calb FLC – C. albicans growth modulation with fluconazole. C. albicans CaCi-2 (fluconazole-resistant clinical isolate) + fluconazole, Alamar Blue growth, 48 h. growth inhibition, % (no concentration beside the values). 300,000 compounds, 0.57% hits. AID 1979;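 active means growth inhibition above about 58% in most replicates, limit read from the data, passing the limit was not always enough; inconclusive means exactly half the replicates above a set limit; inactive means most replicates below a set limit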;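 further: all wells also contain fluconazole at 8 µg/ml as a sub-toxic cotreatment; 0% = median of DMSO wells and 100% = median of geldanamycin control wells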
CSC inhib – blocks cancer stem cells | cancer stem cell-like cells viability, luminescence | inhibition, % at 7.5 µM | 300,000 compounds, 1.1% hits | AID 2717; in the data active means inhibition above about 75%; inconclusive means no clear call, values can overlap the other calls; tested in HMLE shEcad cells
H9c2 TAG inh – triacylglycerol accumulation inhibition | 230,000 compounds, 0.66% hits | inhibition, % at 12.5 µM | H9c2 cells, Nile Red lipid (TAG) fluorescence; cells loaded with 200 µM oleic acid;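 active means pattern-corrected inhibition of lipid staining of at least 50% with the nuclear-stain viability signal not falling by more than 50%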;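 further: 0% = DMSO wells and 100% = triacsin C control wells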
T cruzi repl – T. cruzi replication inhibition; T. cruzi beta-gal in NIH3T3, luminescence, 90 h; 300,000 compounds, 1.4% hits; inhibition, % (concentration not given with the values); AID 1885;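 active means mean inhibition across valid replicates above about 55%, limit read from the data; inconclusive means mean below that limit but half or more replicates reach it; inactive means mean below it, under half of replicates reach it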;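 further: signal also drops with host cell toxicity which is not excluded here; 0% = plate median of DMSO wells and 100% = zero luminescence signal; higher percent means less beta-gal luminescence so fewer parasites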
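Assay system: NIH/3T3 fibroblasts plus reporter T. cruzi. Amount: NIH/3T3 cells, 5,000 per well. Buffer or medium: DMEM, 2% fetal bovine serum. Doses: compound pinned at 50 nL/well, DMSO. Schedule: ≥90 h infection period, 3 h prior cell attachment. Signal: luminescent β-galactosidase signal after 60 min lysis. Read-out: parasite load inhibition, %.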
Numbers without * were called inactive; u = inconclusive; x = not tested or not shown.

SMILES	Beta cell apopt	Bfl-1 A1 inh	Calb FLC	CSC inhib	H9c2 TAG inh	T cruzi repl
CC(C)(C)NC(=O)C(c1ccncc1)N(Cc1ccc(F)cc1)C(=O)c1ccc(-c2ccccc2)[nH]1 (stereo not given)	9	0	-21	8	6	59*
CCOC(=O)c1oc2ccccc2c1NC(=O)CN1CCN(C)CC1	-5	17*	-11	-9	7	-2
NC(N)=N/N=C/c1ccc(OCc2ccc(Cl)cc2)cc1	x	0	111*	x	x	61*
COC(=O)c1nnn(-c2nonc2N)c1COc1ccc(C=O)cc1OC	-5	1	3	-1	10	-5
Oc1ccc(Br)cc1/C=N/Nc1nc(N2CCCCC2)nc(N2CCOCC2)n1	7	1	-3	2	x	74*
CCC1Oc2ccc(C)cc2N(CC(=O)N(Cc2cccnc2)Cc2ccc(C)o2)C1=O (stereo not given)	10	1	5	-11	x	57*
COc1cc(NC(=O)COC(=O)CO/N=C(\C)c2ccc3c(c2)OCO3)cc(OC)c1OC	-2	0	-5	0	9	-11
COCCN(C(=O)COC(=O)c1cc2c(s1)CCCC2)c1c(N)n(Cc2ccccc2)c(=O)[nH]c1=O	x	0	0	-14	-7	11
CN1CCC(N(C)S(=O)(=O)c2ccc(NC(=O)COc3ccc(Br)cc3Cl)cc2)CC1	3	0	8	x	13	u
Cc1c(C)c(C)c(C(=O)CCc2cccc(NC(=O)CCC(=O)O)c2)c(C)c1C	-7	11*	7	0	x	2
COc1ccc(-n2nc(C)c3c(=O)c4c([nH]c32)CCCC4)cc1	1	0	2	1	x	62*
CC(C)(C)C(=O)CSc1nc2c(c(-c3cccs3)c1C#N)CCC2	11	0	9	47	23	35
CCOc1ccccc1NC(=O)CCNC(=O)N1CC(=O)Nc2ccccc21	x	x	x	x	-1	x
COc1cc(C(=O)Oc2ccc(/C=N/NC(=O)c3ccncc3)cc2)cc(OC)c1OC	-2	-4	-19	-22	0	-9
COCCCn1c(SCCc2ccccc2)nc2cc(OC)c(OC)cc2c1=N	5	-1	27	83*	15	44
CC(C)(C)OC(=O)NCc1ccc(CNC(=O)c2nc[nH]c2C(=O)N2CCc3ccccc3C2)cc1	1	1	x	-4	10	x
Fc1ccc(Nc2nc(N/N=C/c3ccco3)nc(N3CCCCC3)n2)cc1	8	1	53	5	4	60*
Cc1ccc(C(=O)NC2CCCc3c2cnn3-c2ccc(F)cc2F)cn1 (stereo not given)	100*	1	-3	5	-19	2
CCc1ccc(NC(=O)CN(C(=O)N2CCN(CC)CC2)S(=O)(=O)c2ccc(C)cc2)cc1	-4	0	-7	x	-12	-10
O=c1cc(N2CCCCC2)c(-c2ccccc2)nn1Cc1ccccc1	4	-1	x	105*	3	48
CS(=O)(=O)c1ccc(N2CCN(S(=O)(=O)c3cccs3)CC2)c([N+](=O)[O-])c1	0	0	x	x	-16	x
CN1CCN(c2cc(=O)n(C3CCCCC3)c(=O)[nH]2)CC1	-4	0	-1	0	-14	4
Cc1cccc(N2CCN(C(=S)Nc3ccc4nc(N5CCN(C)CC5)cc(C)c4c3)CC2)c1C	x	x	49	x	89	65*
CC1CCc2nc(NC(=O)C3COc4ccccc4O3)sc2C1 (stereo not given)	11	-4	2	18	-14	17
CCOc1cc(/C=C2\C(=O)N(c3nc(-c4ccc(Br)cc4)cs3)N=C2c2ccccc2)ccc1O	x	-1	u	99*	-13	11
SMILES	Beta cell apopt	Bfl-1 A1 inh	Calb FLC	CSC inhib	H9c2 TAG inh	T cruzi repl
COc1cccc(/C=N/NC(=O)C(=O)Nc2ccccc2OC(F)(F)C(F)F)c1O	82*	0	109*	108*	x	-3
O=C(/C(N=Nc1cccc(C(F)(F)F)c1)=C(/O)c1cccs1)C(F)(F)F	23	1	6	140*	5	10
COc1ccc(Nc2nc(NCC3CCCO3)c3ccccc3n2)c(OC)c1 (stereo not given)	19	1	36	-14	10	68*
Cn1cc([N+](=O)[O-])c(C(=O)Nc2ccc(-c3nc4ccccc4o3)cc2)n1	-9	-2	-4	104*	87	6
N#Cc1c(-c2ccccc2)c(C#N)c2nc3ccccc3n2c1N	49	0	1	4	x	0
CN1CCN(S(=O)(=O)c2cccc(C(=O)Nc3sc4c(c3-c3nc5ccccc5[nH]3)CCCC4)c2)CC1	4	1	-3	x	x	58*
CCCCC(=O)c1ccc(OC(=O)c2ccc([N+](=O)[O-])cc2)cc1	x	x	x	x	5	x
Cn1nc(-c2ccccc2F)c2cc(C(=O)Nc3ccc4c(c3)OCCO4)sc21	50	1	41	77*	34	22
COc1ccc(CCN2CC(C(=O)N(C)Cc3ccc(C)o3)CCC2=O)cc1 (stereo not given)	-1	1	-11	-4	x	3
CC(C)(C)n1nnnc1C(c1cccs1)N(Cc1cccnc1)Cc1ccccc1Cl (stereo not given)	x	0	19	41	-16	71*
CCCCCCCCN1[C@@H](CC(=O)OCC)c2ccc(C(F)(F)F)cc2S1(=O)=O	7	0	-9	51	-34	61*
O=C(COc1ccc(F)cc1)Nc1nc(-c2ccccn2)cs1	2	0	90*	17	-10	41
CC(C)(C)c1ccc(Cn2c(=N)n(CC(O)c3ccco3)c3ccccc32)cc1 (stereo not given)	38	-2	20	10	107*	60*
CCOC(=O)C(C(=O)N(C)Cc1ccccc1)C1CCCCC1 (stereo not given)	x	0	-54	-1	x	-13
O=C(Cn1cnc2ccccc2c1=O)Nc1ccc2c(c1)OCO2	x	1	-8	-4	x	-3
COc1ccc(/C=C(/NC(=O)c2ccccc2)c2nc3ccccc3[nH]2)cc1OC	10	0	-1	-7	-24	3
COc1cc(Br)cc(/C=N/NC(=O)Cc2ccc(C(F)(F)F)cc2[N+](=O)[O-])c1O	100*	0	11	40	x	29
Cc1ccc(C(=O)CC(=O)c2ccc(C(C)(C)C)cc2)cc1	0	0	108*	16	x	-24
COc1ccc(C(=O)NC(=S)NNC(=O)c2ccc(C)cc2)cc1	7	0	107*	19	3	16
Cc1cc(C(=O)NC2CCCc3c2cnn3-c2cccc(C)c2C)n(C)n1 (stereo not given)	112*	0	-9	18	-16	-98
COc1ccc(CNC(=O)C(=O)NCc2cccnc2)cc1	-3	0	-15	-1	10	-9
O=C(CCCc1ccncc1)c1ccccc1	x	x	x	x	-3	x
